Compound activity deposited in PubChem BioAssay by Broad Institute.
This is a sample that favours compounds with a hit; in the whole collection about 3.6% have one here.
T cruzi inh = inhibitors of intracellular T. cruzi growth, primary screen, luminescence, NIH3T3 host cells | T. cruzi beta-gal in NIH3T3, 90 h | inhibition, % (no concentration beside the values) | 300,000 tested, 1.4% active | AID 1885, 2009;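 active means mean inhibition across valid replicates above about 55%, limit read from the data; inconclusive means mean below that limit but half or more replicates reach it; inactive means mean below it, under half of replicates reach it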;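 further: signal also drops with host cell toxicity which is not excluded here; 0% = plate median of DMSO wells and 100% = zero luminescence signal; higher percent means less beta-gal luminescence so fewer parasites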
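Test system: β-gal T. cruzi (Tulahuen C4) inside NIH/3T3 cells / Quantity: 5,000 cells/well / Measured by: luminescence from GalScreen with 0.05% NP40, read after 60 min / Medium: DMEM plus 2% FBS / Measure: parasite load inhibition, % / Reagent: Tulahuen C4 trypomastigotes, 5000/well / Schedule: co-culture of at least 90 h after 3 h attachment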
PfHsp90 set2 = growth inhibition of PfHsp90-expressing yeast, primary screen, antimalarial PfHsp90 inhibitor project, S. cerevisiae, BacTiter-Glo luminescence, single point, set 2; BacTiter-Glo ATP, 48 h; yeast lacking PDR1 and PDR3 efflux regulators; inhibition, % at 9.4 µM; 310,000 tested, 0.32% active;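 active means every replicate shows inhibition above about 80%, whatever the replicate mean, limit read from the data; inconclusive means mean inhibition reaches the set limit but some replicate falls short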;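 further: 0% = DMSO neutral controls and 100% = 20 µM radicicol positive controls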
SKKanGAS inh = S. pyogenes SKKanGAS growth inhibitors in kanamycin, primary screen, streptokinase expression inhibitor project, SKKanGAS strain, BacTiter-Glo luminescence; 6 h; 300,000 tested, 1.3% active; AID 1662, 2009; inhibition, % at 7.5 µM;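 active means mean replicate score, as percent of positive control median, at least 50; inconclusive means mean below 50 but one replicate at or above 50; inactive means mean and every replicate below 50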;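 further: strain carries kanamycin resistance gene driven by streptokinase promoter and grows in 40 µg/ml kanamycin; loss of luminescence reflects streptokinase promoter inhibition or plain growth inhibition; 0% = median of DMSO wells and 100% = positive control at its reference dose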
CSC inhib = cancer stem cell viability inhibitors, primary screen, luminescence; cancer stem cell-like cells viability; inhibition, % at 7.5 µM; 300,000 tested, 1.1% active; AID 2717, 2010; in the data active means inhibition above about 75%; inconclusive means no clear call, values can overlap the other calls; tested in HMLE shEcad cells
Beta apoptosis = inhibitors of cytokine-induced beta cell apoptosis, primary screen, luminescence; 300,000 tested, 0.8% active; AID 435005, 2010; protection from apoptosis, % (concentration not given with the values); INS-1E cytokine-induced death, ATP luminescence, 48 h; percent of positive-control rescue, neutral wells zero;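 active means Every replicate reaches about 75%, or at least half do and their mean reaches it too, limit read from the data; inconclusive means At least half of replicates reach the limit but their mean does not; inactive means Under half of replicates reach the limit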;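 further: 0% = cytokine-treated negative control wells and 100% = positive control rescue; higher means more ATP so stronger rescue from cytokine killing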
HIF act = HIF pathway transcriptional activators, primary screen, cell-based, U2OS HRE-luciferase, luminescence | U2OS HRE-luciferase reporter; normalized: DMSO 0%, desferrioxamine 100% | activation, % at 7.5 µM (by protocol) | 300,000 tested, 0.32% active | AID 1910, 2009;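 active means mean activation of at least 10% of the iron chelator positive control signal, with at least half of replicates also reaching 10%; inconclusive means mean and replicate majority disagree about reaching 10%; inactive means mean and most replicates under 10%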
Numbers without * were called inactive; ? = inconclusive; . = no result shown.

SMILES	T cruzi inh	PfHsp90 set2	SKKanGAS inh	CSC inhib	Beta apoptosis	HIF act
Clc1ccc(-c2nnc(-c3ccccc3)c(-c3c[nH]c4ccccc34)n2)cc1	-2.3	3.5	5.0	-8.4	-8.6	0.3
CCOC(=O)N1CCN(C(=O)c2ccc3c(c2)N(C)C(=O)/C(=C\c2ccc(OCC)c(OC)c2)S3)CC1	-3.5	-65.2	108.4*	37.4	.	-0.9
Cc1noc(C)c1S(=O)(=O)N(C)C[C@H]1Oc2ccc(NS(=O)(=O)c3ccccc3)cc2C(=O)N([C@H](C)CO)C[C@@H]1C	.	5.0	.	4.3	4.7	.
Cc1ccc(S(=O)(=O)N2CCN(C(=O)COC(=O)c3cncc(Br)c3)CC2)c(C)c1	.	5.4	.	4.1	0.4	.
O=C(Nc1ccc(Cl)cc1)N[C@@H]1c2c(ccc3ccccc23)OC[C@@H]1CO	42.1	-20.6	60.3*	23.2	-0.7	0.2
N#Cc1cc([N+](=O)[O-])ccc1Oc1cccc(/C=N/NC(=O)c2cccc(Cl)c2)c1	67.6*	2.7	14.2	35.9	5.1	-0.2
CCOC(=O)c1c(NC(=O)/C=C/C(=O)O)sc(C)c1-c1ccc(C(C)(C)C)cc1	56.6*	-23.0	38.7	109.2*	79.4*	-3.7
Cc1ccc(-c2nn(-c3ccccc3)cc2C=C2C(=O)CC(C)(C)CC2=O)cc1	12.2	8.6	2.1	0.4	-0.6	2.1
Cc1cc(CNC(=O)COC(=O)C2CC3CCCC(C2)C3=O)cc(C)c1O (stereo not drawn)	.	.	.	-4.2	10.8	.
Cc1cccc(OCC(=O)Nc2ccccc2N2CCCCC2)c1C	40.6	-2.4	70.4*	-7.2	6.0	-0.1
O=C(Nc1ccccc1N1CCCC1)c1cccc(-c2cc3ccccc3oc2=O)c1	12.0	-45.7	7.7	90.1*	5.8	2.2
CCn1c(=O)c(CCC(=O)N2CCN(c3ccccn3)CC2)c(C)c2c(C)nn(-c3cccc(C)c3)c21	58.4*	-12.7	49.2	4.6	2.2	0.2
O=C(NC(=S)Nc1ccc(N2CCOCC2)c(Cl)c1)c1cncc(Br)c1	-8.8	20.1	70.8*	-1.0	-3.4	-0.2
CN(C)CC(C(=O)c1ccccc1)c1ccccc1 (stereo not drawn)	57.8*	-26.5	-5.4	54.2	106.5*	0.6
CC(=O)Oc1c(Cl)cc(Cl)cc1/C=C/c1ccc2ccccc2n1	-11.3	-39.4	-14.4	108.6*	13.4	1.5
COc1ccc(S(=O)(=O)N2CCN(c3ncccn3)CC2)cc1OC	-5.2	18.9	-3.4	-7.0	.	-24.0
CN(Cc1ccco1)C(=O)c1cc2c(s1)-c1ccc(Cl)cc1S(=O)(=O)C2	-4.5	6.7	0.8	35.7	-0.9	-0.4
Oc1cc(-c2ccc(N3CCCCC3)nc2)cc2cccnc12	.	110.6*	.	.	96.1*	.
COCCN(C(=O)COC(=O)C(C)(C)Oc1ccc(Cl)cc1)c1c(N)n(Cc2ccccc2)c(=O)[nH]c1=O	.	-11.6	.	.	.	.
CC(=O)N1CCC(=NNC(=O)c2cc3ccccc3cc2O)CC1	-8.4	7.9	10.3	-16.3	-1.5	45.4*
CCOC(=O)c1sc(NC(=O)CNCc2cccnc2)c(C(=O)OCC)c1C	29.8	0.5	8.8	7.5	16.2	0.1
FC(F)Oc1ccc(-c2c[n+]3c(n2-c2ccccc2)CCCCC3)cc1	35.6	-6.6	0.4	-8.4	7.7	-0.1
c1ccc(CCNc2nc(-c3ccccn3)cs2)cc1	6.7	-2.8	120.7*	26.3	43.2	1.5
O=C(N/N=C\c1cc(Br)ccc1O)c1ccc(S(=O)(=O)N2CCCCC2)cc1	59.0*	-4.1	106.0*	103.7*	100.3*	37.4*
COc1ccc(OC)c(/C=N/n2c(-c3n[nH]c4c3CCC4)n[nH]c2=S)c1	-7.1	-2.2	50.3*	-8.2	0.0	0.2
SMILES	T cruzi inh	PfHsp90 set2	SKKanGAS inh	CSC inhib	Beta apoptosis	HIF act
Cc1cc(C)c2nc(N3CCC(C(=O)N4CCN(C(=O)c5ccco5)CC4)CC3)sc2c1	6.8	34.1	-4.9	.	8.5	-0.1
N#Cc1c(NC(=O)Cn2c(=O)oc3ccccc32)oc(-c2ccccc2)c1-c1ccccc1	3.3	3.4	32.0	86.5*	2.6	-0.2
c1cc(CNc2ccc3c(c2)OCO3)ccn1	3.7	-6.4	4.1	.	-4.3	0.6
Cc1cccc(NC(=O)c2cc(-c3cc(C)cc(C)c3O)n[nH]2)c1	7.7	-45.3	23.1	76.2*	7.0	1.2
COc1ccc2c(ccc[n+]2CC(=O)c2ccc(C)cc2)c1	32.1	8.5	-1.4	-1.4	6.1	-12.1
C=CCc1cccc(/C=N/NC(=O)c2ccccc2Br)c1O	60.9*	3.7	10.9	56.9	70.2	1.0
CCCCN1CC(COCc2ccccc2)Oc2cccc(Oc3cc(C)c(C)c(C)c3)c2S1(=O)=O (stereo not drawn)	.	-14.9	.	.	.	.
OC(COc1ccc(OCC(O)CN2CCCCCC2)cc1)CN1CCCCCC1 (stereo not drawn)	7.8	-10.1	-0.9	5.2	3.2	0.3
O=C1NC(Cc2ccccc2)C(=O)Nc2ccc(Br)cc21 (stereo not drawn)	-4.4	0.9	4.2	-6.4	-5.3	-1.5
CC(C)=NOc1nc(N2CCOCC2)nc(N2CCOCC2)n1	-11.0	.	0.2	-7.1	-5.7	-0.4
CN(C(=O)c1cccc(NC(=O)Cc2ccc(NC(=O)C3CCCN(C(=O)C4CCCC4)C3)cc2)c1)C1CC1 (stereo not drawn)	.	18.4	.	.	.	.
S=C1NCC(c2ccccc2)S1 (stereo not drawn)	.	-29.2	.	.	.	.
COc1ccc(C(=O)NC(=S)Nc2ccccc2N2CCCCC2)cc1[N+](=O)[O-]	39.1	-11.5	9.4	101.3*	0.1	0.4
COC(=O)c1ccc(C(=O)OC)c(NC(=O)CN(C)Cc2cccc(Cl)c2Cl)c1	7.7	-12.0	69.1*	0.9	2.0	0.1
CC(C)C[C@H]1CNC(=O)C(=O)N1CC1CCN(CCc2ccc(-c3ccccc3)cc2)CC1	.	6.5	.	.	.	.
CCc1c(C#N)c(SCCC(=O)Nc2ccc(C)cc2)nc2c1C(=O)CC(C)(C)C2	51.4	-1.7	12.9	39.7	-3.7	1.2
COc1ccc(CC(=O)NNC(=O)c2cc(Cl)ccc2OC)cc1	.	1.0	.	.	.	.
O=C(Nc1ccc(N2CCOCC2)c(Cl)c1)c1ccc([N+](=O)[O-])o1	22.0	-13.9	6.2	.	.	2.5
CN1CCC(CC(C(=O)N2CCCC2)(c2ccccc2)c2ccccc2)C1 (stereo not drawn)	.	-16.3	.	.	.	.
